# Measured values: ChEMBL document CHEMBL1140923, “Discovery of imidazo[1,2-b]thiazole derivatives as novel SIRT1 activators” (J Med Chem, 2009)
# Activity calls are given as the source filed them. No cut-off for these calls is given here.
# Columns and labels:
# Rattus norvegicus [1] = assay: Antidiabetic activity in genetic Zucker fa/fa rat model assessed as increase in glucose disposal rate at 100 mg/kg, po daily once after 4 weeks by hyperinsulinemic-euglycemic clamp; type: functional
# Outline: (§1)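 Zucker fa/fa rats, cannulated 5 days beforehand and fasted 8 h, underwent the clamp after 4 weeks of dosing. [3-3H]glucose tracer was primed and infused, then insulin 25 (mU/kg)/min was started. Variable 50% dextrose held blood glucose at 100 mg/dL over 120 min, with tracer specific activity sampled at 110 and 120 min.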
# Rattus norvegicus [2] = assay: Antidiabetic activity in genetic Zucker fa/fa rat model assessed as reduction of glucose production at 100 mg/kg, po daily once after 3 weeks by pyruvate tolerance test; type: functional, organism-based; set-up: dose 100 mg/kg
# Outline: (§2)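 Male Zucker fa/fa rats, housed singly, were gavaged daily from 7 weeks of age with 100 mg/kg or vehicle (2% HPMC + 0.2% DOSS), 5 per group. Fed tail-vein glucose was taken on day 22. Also on day 22, after an overnight fast, sodium pyruvate 1 g/kg was given ip and glucose was read at 0-90 min.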
# Mus musculus [3] = assay: Antidiabetic activity in diet-induced obesity C57BL/6 mouse model assessed as reduction of fed blood glucose level at 100 mg/kg, po daily once relative to control
# Cytochrome P450 3A4 = Cytochrome P450 3A4 (Homo sapiens, UniProt P08684); assay: Inhibition of CYP3A4 at 25 uM; type: ADME
# Cytochrome P450 3A4, sequence (P08684 whole entry): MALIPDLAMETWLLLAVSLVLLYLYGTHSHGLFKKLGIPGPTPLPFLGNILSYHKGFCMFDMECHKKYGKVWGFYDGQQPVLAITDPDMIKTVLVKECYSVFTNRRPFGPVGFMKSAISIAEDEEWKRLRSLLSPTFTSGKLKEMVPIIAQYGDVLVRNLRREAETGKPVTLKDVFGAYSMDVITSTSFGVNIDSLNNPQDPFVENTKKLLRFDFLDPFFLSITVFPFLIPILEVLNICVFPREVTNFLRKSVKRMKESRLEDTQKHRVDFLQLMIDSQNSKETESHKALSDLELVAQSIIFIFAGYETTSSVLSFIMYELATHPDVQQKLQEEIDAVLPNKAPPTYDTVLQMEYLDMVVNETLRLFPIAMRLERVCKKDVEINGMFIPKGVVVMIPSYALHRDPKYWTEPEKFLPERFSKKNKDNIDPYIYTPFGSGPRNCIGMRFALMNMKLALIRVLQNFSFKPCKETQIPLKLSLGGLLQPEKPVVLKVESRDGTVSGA
# Outline: (§3)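 Inhibition of CYP isozymes was tested up to a highest concentration of 25 µM.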
# Rattus norvegicus [4] = assay: Antidiabetic activity in genetic Zucker fa/fa rat model assessed as increase in glucose infusion rate at 100 mg/kg, po daily once after 4 weeks by hyperinsulinemic-euglycemic clamp; type: functional; outline: as §1
# Mus musculus [5] = assay: Liver toxicity in diet-induced obesity C57BL/6 mouse model at 100 mg/kg, po daily once after 10 weeks; type: organism-based; set-up: dose 100 mg/kg, route oral; conditions: in vivo, 1680 h
# Outline: (§4)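 Male C57BL/6 mice were fed a 60%-fat diet from 9 weeks of age until about 40 g, in groups of 6-10. They were dosed by oral gavage once daily in 2% HPMC + 0.2% DOSS, with 29 at 100 mg/kg and rosiglitazone at 5 mg/kg, alongside vehicle groups on lean and high-fat diet. Fed glucose was read at weeks 2, 4, 6, 8 and 10. Clinical chemistry and hematology were also measured. Analysis by ANOVA.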
# [6] = Cmax in C57BL/6 mouse at 100 mg/kg, po or 10 mg/kg, iv; type: ADME, organism-based; conditions: in vivo
# Outline: (§5)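 Male C57BL/6 mice (18-22 g; 3 per dose group per time point), given 100 mg/kg po as the hydrochloride salt in 2% HPMC + 0.2% DOSS, or 10 mg/kg iv by tail vein in 10% ethanol/40% polyethylene glycol/50% H2O. Plasma was taken at 5, 30, 120 and 360 min after dosing and drug levels were measured.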
# [7] = biological target: Voltage-gated inwardly rectifying potassium channel KCNH2 (Homo sapiens, UniProt Q12809); assay: Inhibition of human ERG by patch clamp method
# Voltage-gated inwardly rectifying potassium channel KCNH2, sequence (Q12809 whole entry): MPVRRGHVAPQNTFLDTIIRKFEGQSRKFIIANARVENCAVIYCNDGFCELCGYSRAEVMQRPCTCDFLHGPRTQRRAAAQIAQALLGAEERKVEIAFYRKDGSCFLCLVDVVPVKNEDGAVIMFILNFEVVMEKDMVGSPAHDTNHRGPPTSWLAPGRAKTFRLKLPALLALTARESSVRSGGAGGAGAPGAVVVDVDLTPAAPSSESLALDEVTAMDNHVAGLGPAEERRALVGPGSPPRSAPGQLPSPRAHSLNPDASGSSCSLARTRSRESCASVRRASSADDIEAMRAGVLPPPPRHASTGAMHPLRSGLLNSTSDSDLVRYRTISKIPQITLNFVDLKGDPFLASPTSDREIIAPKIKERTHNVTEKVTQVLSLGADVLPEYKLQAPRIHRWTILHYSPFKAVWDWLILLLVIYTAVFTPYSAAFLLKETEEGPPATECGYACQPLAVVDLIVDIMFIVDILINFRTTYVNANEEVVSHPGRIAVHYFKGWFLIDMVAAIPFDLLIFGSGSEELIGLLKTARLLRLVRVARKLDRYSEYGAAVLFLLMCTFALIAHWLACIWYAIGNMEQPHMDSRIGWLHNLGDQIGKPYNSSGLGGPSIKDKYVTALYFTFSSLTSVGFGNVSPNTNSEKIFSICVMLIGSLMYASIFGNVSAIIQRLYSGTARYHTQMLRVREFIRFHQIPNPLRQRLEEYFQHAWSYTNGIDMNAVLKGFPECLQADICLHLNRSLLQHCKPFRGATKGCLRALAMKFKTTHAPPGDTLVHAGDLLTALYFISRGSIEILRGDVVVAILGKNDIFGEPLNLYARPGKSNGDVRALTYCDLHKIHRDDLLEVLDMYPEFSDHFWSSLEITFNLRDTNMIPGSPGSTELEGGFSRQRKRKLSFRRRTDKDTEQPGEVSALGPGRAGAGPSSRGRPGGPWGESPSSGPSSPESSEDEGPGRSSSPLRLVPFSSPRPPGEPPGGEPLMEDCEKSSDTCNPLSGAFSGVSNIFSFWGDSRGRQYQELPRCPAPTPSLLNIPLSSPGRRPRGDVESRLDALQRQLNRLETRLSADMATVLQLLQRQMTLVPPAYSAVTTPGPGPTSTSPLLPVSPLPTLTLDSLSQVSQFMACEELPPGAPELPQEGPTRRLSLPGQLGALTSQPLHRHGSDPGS
# Outline: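 hERG was measured by patch clamp.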
# [8] = biological target: Sodium-dependent noradrenaline transporter (Homo sapiens, UniProt P23975); assay: Inhibition of norepinephrine transporter
# Sodium-dependent noradrenaline transporter, sequence (P23975 whole entry): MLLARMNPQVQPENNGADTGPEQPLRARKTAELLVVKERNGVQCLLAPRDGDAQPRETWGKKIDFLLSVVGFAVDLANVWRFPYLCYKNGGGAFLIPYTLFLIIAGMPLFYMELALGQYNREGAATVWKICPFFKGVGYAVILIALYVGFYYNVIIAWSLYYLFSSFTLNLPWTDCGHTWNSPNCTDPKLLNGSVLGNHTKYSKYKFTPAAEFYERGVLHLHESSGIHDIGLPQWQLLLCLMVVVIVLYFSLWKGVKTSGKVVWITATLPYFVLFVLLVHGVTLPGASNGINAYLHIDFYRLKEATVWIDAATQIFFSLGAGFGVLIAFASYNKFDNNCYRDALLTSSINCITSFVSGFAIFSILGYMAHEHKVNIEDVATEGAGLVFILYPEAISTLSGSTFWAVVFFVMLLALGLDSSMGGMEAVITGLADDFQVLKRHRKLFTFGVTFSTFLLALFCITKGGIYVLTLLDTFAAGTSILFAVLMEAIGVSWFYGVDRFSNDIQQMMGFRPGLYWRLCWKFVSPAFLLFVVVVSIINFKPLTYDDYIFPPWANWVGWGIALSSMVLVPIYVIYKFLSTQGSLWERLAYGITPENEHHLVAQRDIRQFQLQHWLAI
# [9] = Terminal half life in C57BL/6 mouse at 100 mg/kg, po or 10 mg/kg, iv; type: ADME, organism-based; conditions: in vivo, read-out: beta t1/2 (converted); outline: as §5
# [10] = Inhibition of CYP1A at 25 uM; type: ADME; outline: as §3
# Mus musculus [11] = assay: Toxicity in diet-induced obesity C57BL/6 mouse model assessed as white blood count at 100 mg/kg, po daily once for 10 weeks; type: organism-based; set-up: dose 100 mg/kg, route oral; conditions: in vivo, 1680 h; outline: as §4
# [12] = Cmax in Sprague-Dawley rat at 100 mg/kg, po or 10 mg/kg, iv; type: ADME, organism-based; conditions: in vivo
# Outline: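 Male Sprague-Dawley rats (250 g, 3 per dose group) received 100 mg/kg by oral gavage in 2% HPMC + 0.2% DOSS, or 10 mg/kg iv by tail vein in 10% ethanol/40% PEG/50% H2O. Blood was drawn at 0.033-24 h postdose for drug levels.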
# Rattus norvegicus [13] = assay: Antidiabetic activity in genetic Zucker fa/fa rat model assessed as reduction of fed blood glucose level at 100 mg/kg, po daily once after 3 weeks relative to control; type: functional, organism-based; set-up: dose 100 mg/kg; outline: as §2
# Mus musculus [14] = assay: Antidiabetic activity in diet-induced obesity C57BL/6 mouse model assessed as reduction of plasma insulin level at 100 mg/kg, po daily once after 10 weeks; type: functional, organism-based; set-up: dose 100 mg/kg; outline: as §4
# [15] = biological target: T1, NAD-dependent protein deacetylase sirtuin-1 (Homo sapiens) (UniProt Q96EB6); assay: Activation of human SIRT1 expressed in Escherichia coli BL21Start assessed as concentration required to increase 50% enzyme activity by mass spectrometry assay
# T1 sequence (whole entry): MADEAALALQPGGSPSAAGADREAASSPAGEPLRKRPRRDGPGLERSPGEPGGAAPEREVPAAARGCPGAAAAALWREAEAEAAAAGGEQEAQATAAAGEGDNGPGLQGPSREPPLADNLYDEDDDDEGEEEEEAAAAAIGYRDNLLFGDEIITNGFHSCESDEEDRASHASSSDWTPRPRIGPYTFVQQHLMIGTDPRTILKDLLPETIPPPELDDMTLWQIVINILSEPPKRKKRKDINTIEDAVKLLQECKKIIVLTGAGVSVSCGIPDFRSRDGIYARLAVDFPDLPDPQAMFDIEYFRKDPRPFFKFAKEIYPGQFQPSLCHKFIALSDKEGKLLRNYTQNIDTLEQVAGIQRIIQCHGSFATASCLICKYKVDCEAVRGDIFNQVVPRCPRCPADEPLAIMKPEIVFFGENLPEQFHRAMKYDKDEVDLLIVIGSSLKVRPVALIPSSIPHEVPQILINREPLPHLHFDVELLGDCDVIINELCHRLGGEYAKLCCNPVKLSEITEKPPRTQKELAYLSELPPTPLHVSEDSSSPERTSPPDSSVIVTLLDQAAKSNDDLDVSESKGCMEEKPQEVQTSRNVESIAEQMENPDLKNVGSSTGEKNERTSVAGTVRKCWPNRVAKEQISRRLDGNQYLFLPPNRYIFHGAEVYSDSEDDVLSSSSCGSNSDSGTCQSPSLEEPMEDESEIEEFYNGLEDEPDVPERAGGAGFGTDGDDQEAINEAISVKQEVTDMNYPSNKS
# Outline: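 Truncated SIRT1 was expressed in E. coli BL21Start (DE3) and purified on Ni2+ chelate. Reaction: 10 nM enzyme, 0.5 µM biotinylated, fluorophore-tagged p53-derived 20-mer acetyl-lysine peptide and 120 µM NAD+, in 50 mM Tris-acetate pH 8 with NaCl, KCl, MgCl2, 5 mM DTT and 0.05% BSA; DMSO vehicle; 25 min at 25 °C. Stopped with formic acid/nicotinamide; acetylated versus deacetylated peptide read by mass spectrometry. EC1.5 is the concentration raising activity by 50%, the mean of three titration curves.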
# Salmonella typhimurium [16] = assay: Mutagenic activity in Salmonella Typhimurium TA100 in presence of S9 activation; type: toxicity, organism-based; conditions: salmonella enterica subsp. enterica serovar typhimurium
# Mus musculus [17] = assay: Antidiabetic activity in diet-induced obesity C57BL/6 mouse model assessed as reduction of plasma insulin level at 100 mg/kg, po daily once after 10 weeks
# Salmonella typhimurium [18] = assay: Mutagenic activity in Salmonella Typhimurium TA98 in absence of S9 activation; type: toxicity, organism-based; conditions: salmonella enterica subsp. enterica serovar typhimurium
structure (smiles),measurement,setting,value
O=C(Nc1ccccc1-c1cn2c(CN3CCNCC3)csc2n1)c1cnc2ccccc2n1,Activity,Rattus norvegicus [1],20%
same,Activity,Rattus norvegicus [2],Active
same,Activity,Mus musculus [3],Active
same,Activity,Cytochrome P450 3A4,Not Active
same,Activity,Rattus norvegicus [4],35%
same,Activity,Mus musculus [5],Non-toxic
same,Cmax,[6],1000 nM
same,IC50,[7],> 10000 nM
same,IC50,[8],2470 nM
same,half-life,[9],5 h
same,Activity,[10],Not Active
same,Activity,Mus musculus [11],Active
same,Cmax,[12],320 nM
same,Activity,Rattus norvegicus [13],Active
same,Activity,Mus musculus [14],Active
same,Activity,[15],0.16 µM
same,Activity,Salmonella typhimurium [16],Non-toxic
same,Activity,Mus musculus [17],Active
same,Activity,Salmonella typhimurium [18],Non-toxic
